# Measured values gathered from unrelated publications.
# Compare with care: the assays were run in different laboratories.
# Cell line: A549
# Read-out: cell growth or viability
Compound,test,setting,quantity,value
COc1ccc(C(=O)c2c[nH]c3ncc(-c4ccc(N5CCN(C(=O)OC(C)(C)C)CC5)nc4)cc23)cc1,MTT,"10 µM, 48 h",viability,88.1%
N#Cc1ccc(CN2C(=O)/C(=N\NC(=O)c3cc4ccccc4[nH]3)c3ccccc32)cc1,,30 µM,inhibition,94.6%
CCOC(=O)CCn1cc(C(=O)c2ccc(F)cc2)c2cc(-c3ccc(N4CCN(C(=O)OC(C)(C)C)CC4)nc3)cnc21,MTT,"10 µM, 48 h",viability,90.2%
C[C@]12CC[C@H](O)C[C@H]1CC[C@@H]1[C@@H]2C[C@@H](O)[C@]2(C)[C@@H](C3=CC(=O)OC3)CC[C@]12O,MTT,"5 µM, 24 h",inhibition,72.3%
Cc1c(Cc2cccc(N(C)S(=O)(=O)CCCNCCCC(=O)N3CCN(c4ccc(Nc5c(C(N)=O)cnc6ccc(-c7cnc8ccccc8c7)cc56)cc4C(F)(F)F)CC3)c2)c(=O)oc2cc(OC(=O)N(C)C)ccc12,CCK-8,,GI50,4.66 µM
O=C(c1ccc(F)cc1)c1c[nH]c2ncc(-c3ccc(N4CCNCC4)nc3)cc12,MTT,"10 µM, 48 h",viability,94.7%
N.N.[Cl][Pt][Cl],SRB,72 h,EC50,4.5 µM
CN1C[C@H](C(=O)N[C@]2(C)O[C@@]3(O)[C@@H]4CCCN4C(=O)[C@H](Cc4ccccc4)N3C2=O)C=C2c3cccc4[nH]cc(c34)C[C@H]21,MTT,72 h,EC50,13 µM
O=C(N/N=C1\C(=O)N(Cc2ccccc2)c2ccc(Br)cc21)c1cc2ccccc2[nH]1,,30 µM,inhibition,96.1%
COc1cc([C@@H]2c3cc4c(cc3[C@H](O)[C@H]3COC(=O)[C@H]23)OCO4)cc(OC)c1OC,MTT,72 h,EC50,0.024 µM
O=C(c1ccc(F)cc1)c1c[nH]c2ncc(-c3ccnc(N4CCNCC4)c3)cc12,MTT,"10 µM, 48 h",viability,101%
N.N.[Cl][Pt][Cl],MTT,,GI50,14.3 µM
O=C(N/N=C1\C(=O)N(Cc2ccccc2)c2ccc(Cl)cc21)c1cc2ccccc2[nH]1,,30 µM,inhibition,99.7%
CC[C@@]1(OC(=O)[C@@H]2CCCN2)C(=O)OCc2c1cc1n(c2=O)Cc2cc3cc4c(cc3nc2-1)OCO4,MTT,,IC50,0.031 µM
O=C(N/N=C1\C(=O)N(Cc2ccccc2)c2ccccc21)c1cc2ccccc2[nH]1,,30 µM,inhibition,98.4%
CC(=O)O[C@H]1C[C@H](O[C@H]2[C@@H](O)C[C@H](O[C@H]3[C@@H](O)C[C@H](O[C@H]4CC[C@@]5(C)[C@H](CC[C@@H]6[C@@H]5C[C@@H](O)[C@]5(C)[C@@H](C7=CC(=O)OC7)CC[C@]65O)C4)O[C@@H]3C)O[C@@H]2C)O[C@H](C)[C@H]1O,MTT,"5 µM, 24 h",inhibition,73.9%
CS(=O)(=O)N1CCN(c2ccc(-c3cnc4[nH]cc(C(=O)c5ccc(F)cc5)c4c3)cn2)CC1,MTT,"10 µM, 48 h",viability,97.3%
O=C(N/N=C1\C(=O)N(Cc2ccc(Cl)cc2)c2ccccc21)c1cc2ccccc2[nH]1,,30 µM,inhibition,96.9%
